# In ChEMBL document CHEMBL4513216, “Probing the Open Global Health Chemical Diversity Library for Multistage-Active Starting Points for Next-Generation Antimalarials” (ACS Infect Dis, 2020):
# Assay: Toxicity liver stage against HepG2, at 10uM
# Type: cell-based
# Parameters: test concentration 10 uM, cell line HepG2-A16-CD81EGFP
# Conditions: human, HepG2-A16-CD81EGFP cells; read-out: INHIBITION
# Summary of the method: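 Uninfected HepG2-A16-CD81EGFP cells, 3 × 10^3 per well, 1536-well, plated on prespotted compound at 10 μM final, parasite-free screening media added to match infected plates; puromycin 10 μM positive, DMSO 0.5% negative; run in parallel with 48 h PbLuc assay at 37 °C, 5% CO2; viability by CellTiter-Glo luminescence, normalized to controls.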
row,Structure (SMILES),cytotoxicity at 10 µM
1,CC(C)(C)NC(=O)COc1ccc(CNCc2ccccn2)cc1,-11.5%
2,COc1ccc(CN[C@@H]2CO[C@H](CNC(=O)NC(C)C)[C@H]2O)cc1,-4.7%
3,O=C1CCNc2ccc(F)cc2CN1Cc1ccccc1,-3.03%
4,O=C(CNC(=O)N1CCc2c([nH]c3ccc(Cl)cc23)C1)NC1CCCC1,-2.91%
5,O=C(COc1coc(CN2CCCC2)cc1=O)Nc1ccc(Cl)c(Cl)c1,0.0723%
6,Cc1cc(-c2nn3c(C4CC4)nnc3s2)on1,-2.37%
7,O=C(NC1CC(=O)N(C2CC2)C1)c1cccs1 (stereo not drawn),17.5%
8,COCCN(Cc1ccoc1)C(=O)c1c(F)cccc1F,10.6%
9,COc1nn(C)cc1C(=O)NCC(OC)c1ccccc1C (stereo not drawn),-8.32%
10,Cc1nc(-c2cnn(C)c2)nc2c1CN(C(=O)c1cccn1C)CC2,4.87%
11,c1cnc(N2CCCn3c(nnc3Cn3cccn3)C2)nc1,-1.58%
12,CO[C@H]1CC[C@H]2[C@H]1OCCN2C(=O)c1ccc(C)nc1,-141%
13,Cc1cs/c(=N\C(=O)Cn2nc(N3CCC(C)CC3)ccc2=O)[nH]1,1.34%
14,O=S(=O)(Nc1cnn(C2CCOCC2)c1)c1ccc(F)c(F)c1,6.04%
15,O=C(NCCC1=CCCCC1)C1CCCN(c2ccc3nncn3n2)C1 (stereo not drawn),4.01%
16,CCN(c1ccc(C(=O)NCCCN2CCCC2)cc1)S(=O)(=O)CC,-3.29%
17,COc1ccc2nnc(C(=O)NCC3CCCC3)nc2c1,-3.35%
18,CC(=O)N1CCOC(CCc2cc(-c3c(C)noc3C)ncn2)C1 (stereo not drawn),-1.98%
19,Cc1noc(C)c1-c1cc(CCC2CN(C(=O)CN)CCO2)ncn1 (stereo not drawn),2.89%
20,CCC(=O)N1CCCC1c1n[nH]cc1-c1ccccc1F (stereo not drawn),-3.02%
21,COCC(=O)N1CCC([C@@H]2C[C@H](C(F)(F)F)n3nc(C)cc3N2)CC1,-33.6%
22,CC(=O)N1CCC(C(=O)N2CCCC(Cc3ccccn3)C2)CC1 (stereo not drawn),6.97%
23,CC(=O)N1CCC(c2cc(Nc3ncccn3)nc(C)n2)C1 (stereo not drawn),-27.7%

row,Structure (SMILES),cytotoxicity at 10 µM
1,CC(=O)N1CCN(C(C)C)CC(COc2ccccc2)C1 (stereo not drawn),-28.8%
2,NC(=O)C1(c2cnccn2)CCCN1Cc1ccc(Cl)c(F)c1 (stereo not drawn),-4%
3,CCNC(=O)c1cccc(CNC(=O)c2cnc(C(C)(C)C)s2)c1,-0.969%
4,c1cnn(CC2CN(c3ncnc4c3CCC4)CCO2)c1 (stereo not drawn),31.2%
5,O=C(COC1CCCC1)N1CCC(C(O)c2ccc(F)cc2)CC1 (stereo not drawn),6.62%
6,COc1ccc(C2CCCN2c2cnc3ccccc3n2)c(OC)c1 (stereo not drawn),7.54%
7,COc1ccc(Cl)cc1NCC(=O)N(Cc1cccnc1)C1CC1,11.8%
8,CC(C)(NCCOc1ccc(CC#N)cc1)c1nccs1,-3.25%
9,CC(=O)N1CCC(NC(=O)CN2CCCc3c(C)ccc(F)c32)CC1,-5.82%
10,CN1CCN(CCOc2ccc(NC(=O)c3ccoc3)cc2)CC1,-2.09%
11,O=C(c1sccc1Br)N1CCOCC1,-2.34%
12,CC(=O)NCCCNC(=O)N(C)C(C)Cc1ccc(Cl)cc1 (stereo not drawn),0.866%
13,COc1cccc(CN(C)Cc2c(C)noc2C)c1OC,8.82%
14,c1csc(-c2nc(CN3CCN(c4cnccn4)CC3)co2)c1,-5.67%
15,CCc1nsc(N2CCOC3(CCCC3)C2)n1,6.05%
16,COc1cc2c(cc1OC)CN(C(=O)Cn1nc(C)cc1C)CC2,1.29%
17,O=C1CC[C@H](C(=O)N(Cc2cccc(Br)c2)C2CC2)N1,7.24%
18,CC(C)(C)c1n[nH]c(C2CN(Cc3ncc[nH]3)CCO2)n1 (stereo not drawn),3.01%
19,CC(=O)N(C)C1CCN(C(=O)NCCc2cc(F)ccc2F)CC1,-7.76%
20,CCN(C(=O)CN1CCn2c(C)nnc2C1)C1=CCCCC1,13.4%
21,Cc1c(NCCCOc2cccc(C#N)c2)cccc1C(N)=O,-0.572%
22,Cc1nc(CN2CCC(c3nc4cc(Cl)ccc4o3)CC2)oc1C,-8.56%
23,COC(=O)CNC(=O)C1CCN(S(C)(=O)=O)CC1,2.91%

row,Structure (SMILES),cytotoxicity at 10 µM
1,O=C(NCc1ccccc1F)N1CCCCC1C1OCCO1 (stereo not drawn),2.01%
2,O=C(CCNC(=O)c1cccc(OC(F)F)c1)Nc1cccnc1,0.258%
3,Cc1nc(C)n(CC2CN(CCc3cccs3)CCO2)n1 (stereo not drawn),7.12%
4,CSC1(CNc2ccc(Br)cn2)CCOCC1,-9.99%
5,Cc1nc(C2(NCc3cccc(F)c3F)CCCCC2)no1,0.749%
6,CCC(NC(=O)NCc1cccc(N(C)C)n1)c1cccs1 (stereo not drawn),17.9%
7,CN1CCC(NC(=O)Nc2ccc(Cl)c(F)c2)C1=O (stereo not drawn),-136%
8,CCC(C)Oc1cc(C(=O)Nc2nccs2)ccn1 (stereo not drawn),-6.19%
9,O=C(CCc1ccc(Br)cc1)NCCc1nnc[nH]1,2.7%
10,CC(CO)NC(=O)c1ccc(NCc2ccc(F)c(F)c2)cc1 (stereo not drawn),-5.89%
11,CC(C)NC(=O)C(C)S(=O)(=O)c1cc2c(cc1Cl)OCCO2 (stereo not drawn),-3.25%
12,COCCN1CC=C(c2cccc(OC)c2)CC1,6.45%
13,CC(CCc1ccccc1)N1CCC(C(=O)Nc2ccccn2)CC1 (stereo not drawn),13.5%
14,Cc1ccc(NC(=O)NCCc2cnn(C)c2)c(N(C)C)n1,13.4%
15,Cc1ccccc1CNC(=O)CNc1ccc(OC2CCOC2)cc1 (stereo not drawn),2.77%
16,O=C(c1ccc2c(c1)[nH]c(=O)n2C1CCCC1)N1CCSCC1,-42.3%
17,CCOc1ccc(C(=O)N(Cc2cnn(C)c2)C(C)C)cc1,13.4%
18,Cn1ccc(C(=O)NCc2ccc(Cn3ccnc3)cc2)cc1=O,3.32%
19,CC(C)(NS(C)(=O)=O)c1nc(-c2ccc(F)c(F)c2)no1,-1.49%
20,CCCC(C)NC(=O)c1ccc(-c2ccco2)[nH]c1=O (stereo not drawn),-20%
21,CC(NC1(CNC(=O)CC(C)(C)C)CCOCC1)c1ccccc1 (stereo not drawn),8.57%
22,CN(CCNC(=O)N1CCN(Cc2ccon2)CC1)c1ccccc1,22.2%
23,Cc1nn(C)c(C)c1C1COCCN1c1ncnc2sccc12 (stereo not drawn),2.84%

row,Structure (SMILES),cytotoxicity at 10 µM
1,CCc1nc(CC(=O)Nc2cnn(CC3CCCO3)c2)cs1 (stereo not drawn),-3.11%
2,CCOc1ccc(CN(C)C(=O)NC(C)c2nncn2C)cc1 (stereo not drawn),8.62%
3,Cc1n[nH]c(C2CN(C(=O)CCc3ccsc3)CCO2)n1 (stereo not drawn),-5.15%
4,CN(C)C(=O)Cc1nc(CN2CCCCC2Cn2cccn2)cs1 (stereo not drawn),6.04%
5,NC(=O)c1ccc(CN2CCCC(O)C2)cc1 (stereo not drawn),0.459%
6,COCC1CN(C(=O)c2ccc(C)o2)Cc2nccn2C1 (stereo not drawn),-97.1%
7,O=C(Cc1ccccn1)N1C[C@H]2CCC[C@@]2(COc2ccccn2)C1,1.86%
8,CCn1ncc2[nH]c(-c3cc4c(cc3OC)OCO4)nc21,-2.99%
9,O=C(C1CCCN(C2CCOCC2)C1)N1CCc2ncccc2C1 (stereo not drawn),4.21%
10,COC(=O)c1ccc(C(=O)N2CCCC(Nc3ccc(F)cc3)C2)cc1 (stereo not drawn),1.34%
11,COCCCC1(CO)CCCN(CCOC)C1 (stereo not drawn),-1.87%
12,CCc1cnc(C)nc1NCCNc1nc(C)cc(=O)[nH]1,-9.01%
13,COC1CCCN(CCCc2cn[nH]c2)C1 (stereo not drawn),2.24%
14,Cc1ccc(CN(Cc2ccncc2)C2CCN(C)CC2)s1,7.39%
15,O=C(CC1CCc2ccccc21)N1CCC(O)(Cn2ccnc2)CC1 (stereo not drawn),5.01%
16,COc1cccc(CN2CCCC3(CCN(C(CO)CO)C3)C2)c1 (stereo not drawn),-5.96%
17,CO[C@@H]1c2ccccc2C2(CCN(C(=O)CNS(C)(=O)=O)CC2)[C@H]1O,11.1%
18,CCN1CCN(Cc2nc(Cc3ccccc3)n[nH]2)CC1,-9.34%
19,c1ccc(-c2nc(CCNC3CCOC4(CCOCC4)C3)no2)cc1 (stereo not drawn),4.47%
20,CC(CN1CCOCC1)NC1CCN(Cc2cccc(O)c2)CC1 (stereo not drawn),-0.683%
21,COc1ccc(CN2C[C@@H](CN(C)C)[C@@H](CO)C2)cc1CN1CCCC1,4.59%
22,Cc1cccc(C(C(=O)NCCCc2nnc3ccccn23)N(C)C)c1 (stereo not drawn),-7.88%
23,Cc1nc(CCCNC(=O)C2CC(=O)N(C(C)(C)C)C2)sc1C (stereo not drawn),-6.86%

row,Structure (SMILES),cytotoxicity at 10 µM
1,CCC(NC(=O)C1CCN(S(C)(=O)=O)CC1)c1ccc(OC)c(OC)c1 (stereo not drawn),-6.69%
2,CN(C)C(=O)CN1CCN(Cc2coc(-c3cccc(F)c3)n2)CC1,-3.16%
3,Cc1cc(C)n(CC2CCCN2CC(=O)Nc2cc(C(C)C)no2)n1 (stereo not drawn),0.407%
4,COc1ccnc(N2CCN(CC(=O)N3CCOC(C)C3)CC2)n1 (stereo not drawn),-5.4%
5,CC(C(=O)N1CCCN(c2ccccc2C#N)CC1)n1cccn1 (stereo not drawn),-8.3%
6,COc1ccc(C2=CCN(C(=O)C3CCC3)CC2)cc1,-13.1%
7,CC(NC(=O)NCCCn1cccn1)c1ccc2c(c1)OCCCO2 (stereo not drawn),-9.13%
8,Cc1nccn1C1CCCN(C(=O)CCCNc2ncccn2)C1 (stereo not drawn),-6.42%
9,Cc1ccc(N2CCCC(NCC(=O)NC(C3CC3)C3CC3)C2)nn1 (stereo not drawn),-2.8%
10,Cc1nn(C)c(Cl)c1C1CCCN1C(=O)c1cnc[nH]1 (stereo not drawn),-2.11%
11,Cc1noc2ncc(C(=O)N(CC3CCOC3)C3CC3)cc12 (stereo not drawn),-6.64%
12,Cc1nc(CNCC2CCCN2c2cccnn2)cs1 (stereo not drawn),-6.26%
13,CCOc1cc(/C=C/c2ncc(C(=O)O)s2)ccc1O,0.241%
14,CS(=O)(=O)NC1CCCN(C(=O)NCc2cccnc2)C1 (stereo not drawn),1.59%
15,Cc1noc([C@@H]2C[C@@H]3CCN(CC4CC4)C[C@H]3O2)n1,-139%
16,COc1ccc(OCCNCc2c(C)nn(C)c2N(C)C)cc1,-6.63%
17,CCn1nc(C)cc1C(=O)N1CC[C@H](OC)[C@H]2CN(CC3CC3)C[C@H]21,-133%
18,Cn1nnc2c1CCN(Cc1ccoc1)C2COCc1ccccc1 (stereo not drawn),-138%
19,CC1c2ncc(COc3cccnc3)n2CCN1C(=O)C1=CCCC1 (stereo not drawn),-2.59%
20,CNC(=O)[C@H]1C[C@H]2OCC[C@H]2N(Cc2cccc3ccccc23)C1,7.67%
21,O=C(CCN1C[C@H]2CC[C@@H]1C2)N1CCN(c2cccc(Cl)c2)C(=O)C1,1.4%
